The structures appear in SMILES notation. The source made the active and inactive calls. The calls are words filed in the database; no cut-off is given here.

In one experiment the test system is HT-29. The experiment is described as follows: Cytotoxicity against human HT-29 cells after 72 hrs by MTT assay. Format: functional, cell-based. To be noted: HT-29, 72 h. In short, it runs like this: (§1)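 Cells seeded at 10^4/well, exposed 24 h later to graded concentrations (0.01–100 µM) for 72 h at 37°C; MTT 0.5 mg/ml for 2 h, formazan dissolved in DMSO, absorbance at 570 nm. […] Colon lines in DMEM, breast lines in RPMI, both with 10% FCS.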
For the molecule `COc1cccc(N2C(=O)CS/C2=N\c2csc(-c3ccc(Cl)cc3)c2)c1`, it took 24.6 µM to reach half-maximal inhibition (IC50).

Molecule `O=C1CS/C(=N\c2nc(-c3ccc(Cl)cc3)cs2)N1` had an IC50 of 8.9 µM. Compared with the last molecule, the IC50 is about 2.8-fold lower.

As for `CC(C)(C)c1cc(/N=C2/NC(=O)CS2)cs1`, the IC50 was > 50 µM.

Turning to `Cc1ccc(-c2cc(/N=C3/NC(=O)CS3)cs2)cc1`, the IC50 was > 50 µM.

Consider `O=C1CS/C(=N\c2csc(-c3ccc(Cl)cc3)c2)N1c1ccccc1`, for which inhibition was half-maximal at 41.4 µM (IC50).

On to `O=C1CS/C(=N\c2c[se]c(-c3ccc(Cl)cc3)c2)N1`, for which the IC50 is > 50 µM.

`CCCCCC/C=C1\S/C(=N\c2csc(-c3ccc(Cl)cc3)c2)NC1=O` registered a 50% inhibitory concentration (IC50) of 33.5 µM.

As for `O=C1N/C(=N/c2csc(-c3ccc(Cl)cc3)c2)S/C1=C\c1ccccc1`, the midpoint of inhibition, the IC50, lay at 10.5 µM. Against the preceding molecule, the IC50 is about 3.2-fold lower.

Turning to `O=C1CS/C(=N\c2csc(-c3ccc(Cl)cc3)c2)N1c1cccc2ccccc12`, the IC50 is > 50 µM.

For `O=C1N/C(=N/c2csc(-c3ccc(Cl)cc3)c2)S/C1=C\c1ccc(O)cc1`, the IC50 was > 50 µM.

On to `COc1cccc(N2C(=O)CS/C2=N\c2csc(-c3cccc4ccccc34)c2)c1`, for which the IC50 was > 50 µM.

Take `O=C1CS/C(=N\c2csc(-c3ccccc3)c2)N1`: the IC50 was > 50 µM.

As for `O=C1CS/C(=N\c2csc(-c3cccc4ccccc34)c2)N1`, the IC50 was > 50 µM.

Take `COc1ccc(-c2cc(/N=C3/NC(=O)CS3)cs2)cc1`: the IC50 was > 50 µM.

In the case of `O=C1N/C(=N/c2nc(-c3ccc(Cl)cc3)cs2)S/C1=C\c1ccc(F)cc1`, inhibition was half-maximal at 2.9 µM (IC50).

Another experiment relates to HT-29. Briefly: Induction of cell cycle arrest in human HT-29 cells assessed as accumulation at subG1 phase at 0.5 to 10 uM by propidium iodide staining based flow cytometry. It counts as functional.
Conditions: not given
Background: Flow cytometry measures light scatter and fluorescence of single cells or particles in a stream.
On to `O=C1N/C(=N/c2csc(-c3ccc(Cl)cc3)c2)S/C1=C\c1ccccc1`, for which the outcome was inactive.

In a further experiment the test system is HT-29. Briefly: Induction of cell cycle arrest in human HT-29 cells assessed as increase in accumulation at S phase at 0.5 to 10 uM by propidium iodide staining based flow cytometry. It counts as functional.
Conditions: not given
In the case of `O=C1N/C(=N/c2csc(-c3ccc(Cl)cc3)c2)S/C1=C\c1ccccc1`, the outcome was Active.

A further experiment deals with SW-620. Briefly: Cytotoxicity against human SW620 cells after 72 hrs by MTT assay. To be noted: SW-620, 72 h. Format: functional, cell-based. In short, it runs like this: as §1
On the technique in general: Tetrazolium assays rely on reduction of a dye to a coloured formazan, in cell work by metabolically active cells.
Turning to `COc1cccc(N2C(=O)CS/C2=N\c2csc(-c3ccc(Cl)cc3)c2)c1`, the IC50 was 33 µM.

Consider `O=C1CS/C(=N\c2nc(-c3ccc(Cl)cc3)cs2)N1`, for which the IC50 is > 50 µM.

As to `CC(C)(C)c1cc(/N=C2/NC(=O)CS2)cs1`, the IC50 was > 50 µM.

As to `Cc1ccc(-c2cc(/N=C3/NC(=O)CS3)cs2)cc1`, the IC50 is > 50 µM.

As for `O=C1CS/C(=N\c2c[se]c(-c3ccc(Cl)cc3)c2)N1`, the IC50 was > 50 µM.

For the molecule `O=C1N/C(=N/c2csc(-c3ccc(Cl)cc3)c2)S/C1=C\c1ccccc1`, the IC50 is > 50 µM.

The molecule `O=C1CS/C(=N\c2csc(-c3ccc(Cl)cc3)c2)N1c1cccc2ccccc12` returned an IC50 of 19.5 µM.

With `O=C1CS/C(=N\c2csc(-c3ccccc3)c2)N1`, the IC50 was > 50 µM.

For `O=C1CS/C(=N\c2csc(-c3cccc4ccccc34)c2)N1`, the IC50 was > 50 µM.

Regarding `COc1ccc(-c2cc(/N=C3/NC(=O)CS3)cs2)cc1`, the IC50 is > 50 µM.

In the case of `O=C1N/C(=N/c2nc(-c3ccc(Cl)cc3)cs2)S/C1=C\c1ccc(F)cc1`, the IC50 was > 50 µM.

The subject of a further experiment is MCF7. The experiment is described as follows: Cytotoxicity against human MCF7 cells after 72 hrs by MTT assay. Format: functional, cell-based. To be noted: MCF7, 72 h. In outline: as §1
Regarding `COc1cccc(N2C(=O)CS/C2=N\c2csc(-c3ccc(Cl)cc3)c2)c1`, the IC50 was > 50 µM.

Regarding `O=C1CS/C(=N\c2nc(-c3ccc(Cl)cc3)cs2)N1`, the half-inhibitory concentration (IC50) was > 50 µM.

For `CC(C)(C)c1cc(/N=C2/NC(=O)CS2)cs1`, the IC50 is > 50 µM.

As for `Cc1ccc(-c2cc(/N=C3/NC(=O)CS3)cs2)cc1`, the IC50 was > 50 µM.

Take `O=C1CS/C(=N\c2csc(-c3ccc(Cl)cc3)c2)N1c1ccccc1`: the IC50 was > 50 µM.

On to `O=C1CS/C(=N\c2c[se]c(-c3ccc(Cl)cc3)c2)N1`, for which the IC50 is > 50 µM.

In the case of `CCCCCC/C=C1\S/C(=N\c2csc(-c3ccc(Cl)cc3)c2)NC1=O`, the IC50 is > 50 µM.

As for `O=C1N/C(=N/c2csc(-c3ccc(Cl)cc3)c2)S/C1=C\c1ccccc1`, the IC50 was > 50 µM.

Regarding `O=C1CS/C(=N\c2csc(-c3ccc(Cl)cc3)c2)N1c1cccc2ccccc12`, the IC50 was > 50 µM.

In the case of `O=C1N/C(=N/c2csc(-c3ccc(Cl)cc3)c2)S/C1=C\c1ccc(O)cc1`, the IC50 was > 50 µM.

Regarding `COc1cccc(N2C(=O)CS/C2=N\c2csc(-c3cccc4ccccc34)c2)c1`, the IC50 is > 50 µM.

For the molecule `O=C1CS/C(=N\c2csc(-c3ccccc3)c2)N1`, the IC50 is > 50 µM.

As for `O=C1CS/C(=N\c2csc(-c3cccc4ccccc34)c2)N1`, the IC50 was > 50 µM.

As for `COc1ccc(-c2cc(/N=C3/NC(=O)CS3)cs2)cc1`, the IC50 is > 50 µM.

Consider `O=C1N/C(=N/c2nc(-c3ccc(Cl)cc3)cs2)S/C1=C\c1ccc(F)cc1`, for which the IC50 is > 50 µM.

In a further experiment the test system is MDA-MB-231. Briefly: Cytotoxicity against human MDA-MB-231 cells after 72 hrs by MTT assay. It counts as functional, cell-based. To be noted: MDA-MB-231, 72 h. In outline:
as §1
Consider `COc1cccc(N2C(=O)CS/C2=N\c2csc(-c3ccc(Cl)cc3)c2)c1`, for which the IC50 was > 50 µM.

Consider `O=C1CS/C(=N\c2nc(-c3ccc(Cl)cc3)cs2)N1`, for which the IC50 was > 50 µM.

As to `CC(C)(C)c1cc(/N=C2/NC(=O)CS2)cs1`, the IC50 is > 50 µM.

Turning to `Cc1ccc(-c2cc(/N=C3/NC(=O)CS3)cs2)cc1`, the IC50 was > 50 µM.

The molecule `O=C1N/C(=N/c2csc(-c3ccc(Cl)cc3)c2)S/C1=C\c1ccccc1` registered an IC50 of 18 µM.

As for `O=C1CS/C(=N\c2csc(-c3ccccc3)c2)N1`, the IC50 is > 50 µM.

On to `O=C1CS/C(=N\c2csc(-c3cccc4ccccc34)c2)N1`, for which the IC50 is > 50 µM.

Turning to `COc1ccc(-c2cc(/N=C3/NC(=O)CS3)cs2)cc1`, the IC50 was > 50 µM.

As for `O=C1N/C(=N/c2nc(-c3ccc(Cl)cc3)cs2)S/C1=C\c1ccc(F)cc1`, the IC50 is > 50 µM.

Test system in the next experiment: not listed separately
The experiment is described as follows: Cytotoxicity against human HCT116 cells after 72 hrs by MTT assay. It counts as functional, cell-based. To be noted: HCT-116, 72 h. In outline: as §1
As for `COc1cccc(N2C(=O)CS/C2=N\c2csc(-c3ccc(Cl)cc3)c2)c1`, the IC50 is > 50 µM.

For `O=C1CS/C(=N\c2nc(-c3ccc(Cl)cc3)cs2)N1`, the IC50 was 23.8 µM.

Regarding `CC(C)(C)c1cc(/N=C2/NC(=O)CS2)cs1`, the IC50 was > 50 µM.

As for `Cc1ccc(-c2cc(/N=C3/NC(=O)CS3)cs2)cc1`, the IC50 is > 50 µM.

In the case of `O=C1N/C(=N/c2csc(-c3ccc(Cl)cc3)c2)S/C1=C\c1ccccc1`, 11.2 µM corresponded to half-maximal inhibition (IC50). This lies in the double-digit micromolar range.

Consider `O=C1CS/C(=N\c2csc(-c3ccccc3)c2)N1`, for which the IC50 is > 50 µM.

In the case of `O=C1CS/C(=N\c2csc(-c3cccc4ccccc34)c2)N1`, the IC50 is > 50 µM.

`COc1ccc(-c2cc(/N=C3/NC(=O)CS3)cs2)cc1`: the IC50 was > 50 µM.

`O=C1N/C(=N/c2nc(-c3ccc(Cl)cc3)cs2)S/C1=C\c1ccc(F)cc1` registered an IC50 of 7.5 µM. This lies in the single-digit micromolar range.

As usually defined, the IC50 is the midpoint of a concentration-inhibition curve. Read a high IC50 as a need for much substance.

The record behind these values is ChEMBL document CHEMBL3414496, “Synthesis and biological evaluation of novel 2-heteroarylimino-1,3-thiazolidin-4-ones as potential anti-tumor agents” (Eur J Med Chem, 2015).
